From the M2OR odorant receptor database
Positions count from the first letter of the chain named.

What was measured:
Details in all cases: stereoisomer not certain
[1] = system: T1, O10A2 H43R H207R K258T
T1 sequence (whole entry): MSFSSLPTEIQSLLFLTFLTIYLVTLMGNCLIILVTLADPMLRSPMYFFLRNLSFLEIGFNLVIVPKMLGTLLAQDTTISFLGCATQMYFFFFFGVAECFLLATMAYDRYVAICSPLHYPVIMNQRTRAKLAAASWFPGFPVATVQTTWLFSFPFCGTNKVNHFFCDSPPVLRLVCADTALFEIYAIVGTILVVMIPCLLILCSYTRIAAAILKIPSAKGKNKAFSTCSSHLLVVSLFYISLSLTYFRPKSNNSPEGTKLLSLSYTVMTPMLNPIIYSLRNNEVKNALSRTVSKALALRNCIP
In short: (§1)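 Transient luciferase assays in mammalian cell lines were common, though methods varied by source. The values come from published papers and their supplementary material, with extra details from the original authors when needed. Responsive refers to a measured signal the original authors judged statistically different from baseline, and non-responsive (inactive) to the remainder.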

[2] = system: T2, O10A3 C8G
T2 sequence (whole entry): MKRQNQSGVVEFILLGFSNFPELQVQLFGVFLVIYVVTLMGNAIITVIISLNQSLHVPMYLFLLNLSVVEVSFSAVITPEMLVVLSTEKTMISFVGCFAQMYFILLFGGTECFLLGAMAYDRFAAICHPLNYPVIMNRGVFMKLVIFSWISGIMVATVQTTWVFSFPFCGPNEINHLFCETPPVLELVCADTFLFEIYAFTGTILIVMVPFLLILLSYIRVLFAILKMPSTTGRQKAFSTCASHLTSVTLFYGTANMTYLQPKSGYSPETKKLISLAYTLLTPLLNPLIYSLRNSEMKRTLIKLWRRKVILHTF
In short: as §1

[3] = system: T3, O10A6
T3 sequence (whole entry): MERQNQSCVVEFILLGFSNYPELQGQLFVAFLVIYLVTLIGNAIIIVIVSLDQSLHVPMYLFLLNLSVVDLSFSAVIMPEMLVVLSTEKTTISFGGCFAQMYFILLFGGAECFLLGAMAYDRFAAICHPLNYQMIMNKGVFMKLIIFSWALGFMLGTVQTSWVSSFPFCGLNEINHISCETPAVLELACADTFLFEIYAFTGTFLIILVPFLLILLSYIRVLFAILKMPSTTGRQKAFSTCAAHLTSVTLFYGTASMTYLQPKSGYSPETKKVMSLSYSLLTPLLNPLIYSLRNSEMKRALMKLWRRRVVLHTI
In short: as §1

[4] = system: T4, O10AD G65C
T4 sequence (whole entry): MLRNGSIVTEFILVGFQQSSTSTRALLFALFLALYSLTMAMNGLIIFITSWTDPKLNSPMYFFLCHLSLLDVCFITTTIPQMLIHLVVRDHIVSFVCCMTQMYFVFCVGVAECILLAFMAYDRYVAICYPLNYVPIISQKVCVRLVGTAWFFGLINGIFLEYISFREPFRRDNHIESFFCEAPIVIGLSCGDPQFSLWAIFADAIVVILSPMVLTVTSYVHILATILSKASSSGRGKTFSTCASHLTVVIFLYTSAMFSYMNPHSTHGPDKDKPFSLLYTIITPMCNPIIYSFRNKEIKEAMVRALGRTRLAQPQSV
In short: as §1

[5] = system: T5, O10D3 V134A R197K
T5 sequence (whole entry): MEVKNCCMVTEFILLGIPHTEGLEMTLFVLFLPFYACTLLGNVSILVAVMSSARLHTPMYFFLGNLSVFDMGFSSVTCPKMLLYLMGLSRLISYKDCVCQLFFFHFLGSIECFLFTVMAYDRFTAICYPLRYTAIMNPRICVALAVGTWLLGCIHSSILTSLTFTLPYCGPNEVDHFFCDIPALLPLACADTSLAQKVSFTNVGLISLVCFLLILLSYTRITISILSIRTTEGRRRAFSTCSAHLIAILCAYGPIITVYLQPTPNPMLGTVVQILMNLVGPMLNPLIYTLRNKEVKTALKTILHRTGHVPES
In short: as §1

[6] = system: T6, O10G4 L24P V195E
T6 sequence (whole entry): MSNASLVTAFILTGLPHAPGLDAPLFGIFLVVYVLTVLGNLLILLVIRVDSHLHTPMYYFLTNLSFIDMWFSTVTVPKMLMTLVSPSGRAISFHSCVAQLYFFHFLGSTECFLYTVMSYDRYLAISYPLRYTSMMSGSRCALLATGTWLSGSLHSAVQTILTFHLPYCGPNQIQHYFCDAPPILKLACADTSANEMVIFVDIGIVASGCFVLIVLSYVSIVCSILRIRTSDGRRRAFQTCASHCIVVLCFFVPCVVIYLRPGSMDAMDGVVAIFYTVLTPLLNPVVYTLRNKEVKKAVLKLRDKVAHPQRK
In short: as §1

[7] = system: T7, O10G7 A18V P19Q G20A
T7 sequence (whole entry): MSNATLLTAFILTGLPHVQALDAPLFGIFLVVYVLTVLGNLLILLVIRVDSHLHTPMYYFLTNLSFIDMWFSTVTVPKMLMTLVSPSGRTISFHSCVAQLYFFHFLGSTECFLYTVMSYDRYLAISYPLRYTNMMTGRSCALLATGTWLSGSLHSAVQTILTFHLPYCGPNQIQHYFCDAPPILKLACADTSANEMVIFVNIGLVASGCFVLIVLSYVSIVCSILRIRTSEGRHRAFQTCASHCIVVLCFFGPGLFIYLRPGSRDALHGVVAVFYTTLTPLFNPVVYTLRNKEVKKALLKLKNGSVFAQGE
In short: as §1

[8] = system: T8, O10G7 I28V
T8 sequence (whole entry): T7 sequence (whole entry) with V18A, Q19P, A20G, I28V
In short: as §1

[9] = system: T9, A0A140T8K4
T9 sequence (whole entry): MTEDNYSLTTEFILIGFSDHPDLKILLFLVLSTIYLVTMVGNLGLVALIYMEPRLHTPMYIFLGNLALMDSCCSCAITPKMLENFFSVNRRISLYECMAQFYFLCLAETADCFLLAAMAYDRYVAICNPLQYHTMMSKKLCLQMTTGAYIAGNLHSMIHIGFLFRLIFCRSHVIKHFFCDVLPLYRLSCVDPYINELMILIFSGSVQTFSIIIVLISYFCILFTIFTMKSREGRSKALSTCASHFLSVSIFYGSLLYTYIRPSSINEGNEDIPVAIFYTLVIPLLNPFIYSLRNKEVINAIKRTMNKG
In short: as §1

[10] = system: T10, A0A2J8MY22
T10 sequence (whole entry): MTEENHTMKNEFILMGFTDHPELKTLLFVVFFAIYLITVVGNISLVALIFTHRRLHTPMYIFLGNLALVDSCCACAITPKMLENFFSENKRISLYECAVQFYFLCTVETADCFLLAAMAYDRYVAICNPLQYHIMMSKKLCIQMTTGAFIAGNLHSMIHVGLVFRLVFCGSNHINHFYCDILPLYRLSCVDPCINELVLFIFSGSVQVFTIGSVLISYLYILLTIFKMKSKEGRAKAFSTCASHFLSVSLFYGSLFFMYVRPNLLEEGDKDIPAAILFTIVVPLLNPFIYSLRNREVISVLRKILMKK
In short: as §1

[11] = system: T11, A0A2R8ZIW4
T11 sequence (whole entry): T10 sequence (whole entry) with V39I, I280V
In short: as §1

[12] = system: T12, A0A3Q7SVK8
T12 sequence (whole entry): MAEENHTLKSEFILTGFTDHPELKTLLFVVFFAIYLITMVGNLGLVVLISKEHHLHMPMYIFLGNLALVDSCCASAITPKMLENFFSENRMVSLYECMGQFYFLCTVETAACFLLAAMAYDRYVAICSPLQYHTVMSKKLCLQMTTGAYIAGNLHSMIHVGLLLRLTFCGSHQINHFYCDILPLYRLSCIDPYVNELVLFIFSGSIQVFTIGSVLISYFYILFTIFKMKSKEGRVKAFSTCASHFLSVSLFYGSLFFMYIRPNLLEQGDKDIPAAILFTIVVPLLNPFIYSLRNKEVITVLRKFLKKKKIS
In short: as §1

[13] = system: T13, A0A6P3DZI2
T13 sequence (whole entry): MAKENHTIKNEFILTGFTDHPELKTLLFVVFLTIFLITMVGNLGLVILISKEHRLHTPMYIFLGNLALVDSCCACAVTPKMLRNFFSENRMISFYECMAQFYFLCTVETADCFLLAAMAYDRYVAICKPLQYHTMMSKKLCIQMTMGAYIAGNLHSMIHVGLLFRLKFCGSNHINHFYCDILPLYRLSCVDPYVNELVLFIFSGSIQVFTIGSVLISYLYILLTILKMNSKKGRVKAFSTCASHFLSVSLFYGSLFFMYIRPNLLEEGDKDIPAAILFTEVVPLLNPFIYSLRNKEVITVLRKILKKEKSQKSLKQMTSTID
In short: as §1

[14] = system: T14, A0A6P6H1F7
T14 sequence (whole entry): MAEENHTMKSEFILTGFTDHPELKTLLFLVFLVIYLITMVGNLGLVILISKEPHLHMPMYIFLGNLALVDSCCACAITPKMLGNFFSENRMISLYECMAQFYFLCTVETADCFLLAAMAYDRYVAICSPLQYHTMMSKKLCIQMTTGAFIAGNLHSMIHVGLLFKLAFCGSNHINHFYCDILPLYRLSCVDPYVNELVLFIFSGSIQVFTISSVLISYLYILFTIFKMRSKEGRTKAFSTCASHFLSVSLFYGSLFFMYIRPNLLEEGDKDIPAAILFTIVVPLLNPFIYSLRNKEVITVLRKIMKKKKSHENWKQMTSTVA
In short: as §1

[15] = system: T15, A0A140T8K0
T15 sequence (whole entry): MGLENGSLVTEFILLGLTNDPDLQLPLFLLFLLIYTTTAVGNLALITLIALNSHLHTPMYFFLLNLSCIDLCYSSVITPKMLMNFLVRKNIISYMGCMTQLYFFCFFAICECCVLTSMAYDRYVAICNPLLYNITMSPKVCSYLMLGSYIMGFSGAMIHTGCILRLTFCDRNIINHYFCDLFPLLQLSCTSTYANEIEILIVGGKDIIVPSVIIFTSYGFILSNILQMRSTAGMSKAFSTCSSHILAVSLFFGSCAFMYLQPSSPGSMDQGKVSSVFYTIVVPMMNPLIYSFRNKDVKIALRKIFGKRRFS
In short: as §1

[16] = system: T16, A0A1L1SVG7
T16 sequence (whole entry): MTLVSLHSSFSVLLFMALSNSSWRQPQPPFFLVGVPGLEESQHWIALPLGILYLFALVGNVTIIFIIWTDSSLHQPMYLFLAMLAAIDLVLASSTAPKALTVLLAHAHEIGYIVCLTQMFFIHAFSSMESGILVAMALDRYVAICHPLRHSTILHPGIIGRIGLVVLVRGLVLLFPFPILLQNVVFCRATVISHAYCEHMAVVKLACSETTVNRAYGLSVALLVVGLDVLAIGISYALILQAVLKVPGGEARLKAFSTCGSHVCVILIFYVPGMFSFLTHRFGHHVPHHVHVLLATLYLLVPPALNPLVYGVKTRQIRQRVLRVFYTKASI
In short: as §1

Measured: odorant receptor agonist call

CCC1OC(=O)C(O)=C1C (stereo unspecified)
inactive: [1] | [2] | [3] | [4] | [5] | [6] | [7] | [8]

CC1=C(O)C(=O)C(C)O1 (stereo unspecified)
inactive: [1] | [2] | [3] | [4] | [5] | [6] | [7] | [8]

CC1CCc2nccnc21 (stereo unspecified)
active: [10] | [11] | [12] | [14]
inactive: [9] | [13]

CCc1ncc(C)nc1CC
active: [10] | [11] | [12] | [13] | [14]
inactive: [15] | [9]

O=c1ccc2ccccc2o1
inactive: [9] | [16]

CCC(C)c1nccnc1OC (stereo unspecified)
inactive: [15] | [9] | [13]
active: [10] | [11] | [12] | [14]

CCCC(C)=O
inactive: [9] | [16]

CCCCOC(=O)C(C)OC(=O)CCC (stereo unspecified)
inactive: [9] | [16]

C=Cc1cnccn1
inactive: [9] | [13]
active: [10] | [11] | [12] | [14]

CCCCCO
inactive: [9] | [16]

Cc1cnc(C)cn1
active: [10] | [11] | [12] | [14]
inactive: [9] | [13]
